Results published in ChEMBL document CHEMBL4725492, “Dioxane-Linked Amide Derivatives as Novel Bacterial Topoisomerase Inhibitors against Gram-Positive Staphylococcus aureus” (ACS Med Chem Lett, 2020).
Values after ≈ are worked out from the molar mass of the structure shown. Active and inactive are the calls of the source. The rule behind the calls is not given here.

Key:
[1] = target: DNA gyrase (Staphylococcus aureus, UniProt P0A0K8+P20831); test: Inhibition of Staphylococcus aureus DNA gyrase using relaxed pBR322 as substrate by gel electrophoresis; assay type: protein-complex assay
[2] = system: Staphylococcus aureus; test: Antibacterial activity against Staphylococcus aureus D83N by CLSI based agar dilution method; assay type: functional
[3] = system: K562; test: Growth inhibition of human K562 cells incubated for 48 hrs by sulforhodamine B assay; assay type: functional
[4] = system: Staphylococcus aureus; test: Antibacterial activity against Staphylococcus aureus ATCC 29213 by CLSI based agar dilution method; assay type: functional
[5] = system: Staphylococcus aureus; test: Antibacterial activity against Staphylococcus aureus USA300 by CLSI based agar dilution method; assay type: functional
[6] = system: Staphylococcus aureus; test: Antibacterial activity against Staphylococcus aureus 3527 by CLSI based agar dilution method; assay type: functional
[7] = target: Topoisomerase IV (Staphylococcus aureus, UniProt P0C1S7+P0C1U9); test: (§1) Inhibition of Staphylococcus aureus topoisomerase-4 assessed as reduction in decatenation of kinetoplast DNA agarose gel electrophoresis method; assay type: protein-complex assay
[8] = Growth inhibition of human K/VP.5 cells incubated for 48 hrs by sulforhodamine B assay; assay type: functional
[9] = target: Voltage-gated inwardly rectifying potassium channel KCNH2 (Homo sapiens, UniProt Q12809); test: Inhibition of human ERG; conditions: human
[10] = target: T1, DNA gyrase (Staphylococcus aureus) (UniProt P0A0K8+P20831); test: Inhibition of Staphylococcus aureus DNA gyrase assessed as double-strand break at 100 uM using relaxed pBR322 as substrate by ethidium bromide-based gel electrophoresis; assay type: protein-complex assay
In short: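 Gyrase-mediated DNA cleavage reactions with test agent across 0.1–100 μM. Products were resolved on ethidium-stained gels into negatively supercoiled, nicked and linear forms. DSBs were taken as percent of total lane fluorescence in the linear band, correcting for the different emission of supercoiled versus linear and nicked DNA. Cleavage in enzyme-only controls was subtracted.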

[11] = target: T1, DNA gyrase (Staphylococcus aureus); test: Inhibition of Staphylococcus aureus DNA gyrase assessed as double-strand break at 100 to 200 uM using relaxed pBR322 as substrate by ethidium bromide-based gel electrophoresis; assay type: protein-complex assay; conditions: dose microM 100-200
In short: (§2)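 S. aureus gyrase-mediated DNA cleavage: compound was incubated with enzyme and DNA, and products were resolved on an ethidium-stained gel into negatively supercoiled, nicked (single-strand break) and linear (double-strand break) forms. Lane fluorescence was corrected for differential band emission. Percent of each form was calculated, and enzyme-only cleavage was subtracted. Concentrations spanned 0.1 nM–200 μM, with a 20 μM single-point screen. Results are mean ± SD or range.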

[12] = target: T1, DNA gyrase (Staphylococcus aureus); test: Inhibition of Staphylococcus aureus DNA gyrase assessed as single-strand break at 100 to 200 uM using relaxed pBR322 as substrate by ethidium bromide-based gel electrophoresis; assay type: protein-complex assay; conditions: dose microM 100-200; in short: as §2
[13] = target: T1, DNA gyrase (Staphylococcus aureus); test: Inhibition of Staphylococcus aureus DNA gyrase assessed as single-strand break at 20 uM using relaxed pBR322 as substrate by ethidium bromide-based gel electrophoresis; assay type: protein-complex assay; in short: as §2
[14] = target: T1, DNA gyrase (Staphylococcus aureus); test: Inhibition of Staphylococcus aureus DNA gyrase assessed as double-strand break at 20 uM using relaxed pBR322 as substrate by ethidium bromide-based gel electrophoresis; assay type: protein-complex assay; in short: as §2
[15] = target: DNA topoisomerase 2-alpha (Homo sapiens, UniProt P11388); test: Inhibition of human topoisomerase 2alpha
In short: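 Human topoisomerase IIα decatenation activity was tested at a single concentration of 100 μM and reported as percent inhibition.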

[16] = target: Topoisomerase IV (Staphylococcus aureus, UniProt P0C1U9+P0C1S7); test: as §1; assay type: protein-complex assay

DNA topoisomerase 2-alpha, sequence (P11388 whole entry): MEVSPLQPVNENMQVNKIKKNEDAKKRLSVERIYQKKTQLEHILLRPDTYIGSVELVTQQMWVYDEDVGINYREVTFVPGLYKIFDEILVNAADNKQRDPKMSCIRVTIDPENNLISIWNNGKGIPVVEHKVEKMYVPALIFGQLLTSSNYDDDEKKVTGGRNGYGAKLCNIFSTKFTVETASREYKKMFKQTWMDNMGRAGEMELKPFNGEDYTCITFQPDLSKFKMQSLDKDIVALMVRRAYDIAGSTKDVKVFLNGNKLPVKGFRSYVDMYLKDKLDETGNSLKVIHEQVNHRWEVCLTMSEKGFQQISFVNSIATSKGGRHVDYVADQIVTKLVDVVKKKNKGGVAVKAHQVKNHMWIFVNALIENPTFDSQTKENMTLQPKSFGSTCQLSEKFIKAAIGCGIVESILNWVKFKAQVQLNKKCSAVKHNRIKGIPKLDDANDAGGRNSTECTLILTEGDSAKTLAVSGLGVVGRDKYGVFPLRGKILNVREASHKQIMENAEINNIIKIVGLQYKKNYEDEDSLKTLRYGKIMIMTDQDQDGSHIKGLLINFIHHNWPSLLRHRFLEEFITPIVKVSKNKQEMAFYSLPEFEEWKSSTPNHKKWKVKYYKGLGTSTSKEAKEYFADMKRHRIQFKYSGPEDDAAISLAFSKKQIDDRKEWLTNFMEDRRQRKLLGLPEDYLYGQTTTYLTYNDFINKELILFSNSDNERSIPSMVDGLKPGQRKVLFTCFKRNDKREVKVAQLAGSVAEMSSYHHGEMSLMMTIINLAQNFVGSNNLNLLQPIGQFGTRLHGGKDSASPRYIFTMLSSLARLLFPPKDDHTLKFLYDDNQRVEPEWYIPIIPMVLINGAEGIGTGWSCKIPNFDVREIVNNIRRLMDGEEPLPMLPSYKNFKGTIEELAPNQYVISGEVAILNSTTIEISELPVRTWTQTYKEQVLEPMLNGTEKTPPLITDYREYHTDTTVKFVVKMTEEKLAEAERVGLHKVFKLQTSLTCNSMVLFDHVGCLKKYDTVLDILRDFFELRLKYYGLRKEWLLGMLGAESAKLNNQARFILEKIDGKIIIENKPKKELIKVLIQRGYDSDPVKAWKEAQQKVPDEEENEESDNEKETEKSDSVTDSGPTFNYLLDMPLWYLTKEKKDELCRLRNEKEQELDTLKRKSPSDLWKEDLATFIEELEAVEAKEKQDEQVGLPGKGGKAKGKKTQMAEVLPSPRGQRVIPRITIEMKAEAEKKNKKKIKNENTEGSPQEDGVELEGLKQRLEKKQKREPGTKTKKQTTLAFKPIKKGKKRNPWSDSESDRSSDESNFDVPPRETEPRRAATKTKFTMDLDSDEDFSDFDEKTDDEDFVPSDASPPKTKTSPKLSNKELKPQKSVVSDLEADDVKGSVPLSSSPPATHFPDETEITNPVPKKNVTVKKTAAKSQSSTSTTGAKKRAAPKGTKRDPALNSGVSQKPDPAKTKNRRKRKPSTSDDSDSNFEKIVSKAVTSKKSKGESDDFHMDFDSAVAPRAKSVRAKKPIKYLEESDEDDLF
Voltage-gated inwardly rectifying potassium channel KCNH2, sequence (Q12809 whole entry): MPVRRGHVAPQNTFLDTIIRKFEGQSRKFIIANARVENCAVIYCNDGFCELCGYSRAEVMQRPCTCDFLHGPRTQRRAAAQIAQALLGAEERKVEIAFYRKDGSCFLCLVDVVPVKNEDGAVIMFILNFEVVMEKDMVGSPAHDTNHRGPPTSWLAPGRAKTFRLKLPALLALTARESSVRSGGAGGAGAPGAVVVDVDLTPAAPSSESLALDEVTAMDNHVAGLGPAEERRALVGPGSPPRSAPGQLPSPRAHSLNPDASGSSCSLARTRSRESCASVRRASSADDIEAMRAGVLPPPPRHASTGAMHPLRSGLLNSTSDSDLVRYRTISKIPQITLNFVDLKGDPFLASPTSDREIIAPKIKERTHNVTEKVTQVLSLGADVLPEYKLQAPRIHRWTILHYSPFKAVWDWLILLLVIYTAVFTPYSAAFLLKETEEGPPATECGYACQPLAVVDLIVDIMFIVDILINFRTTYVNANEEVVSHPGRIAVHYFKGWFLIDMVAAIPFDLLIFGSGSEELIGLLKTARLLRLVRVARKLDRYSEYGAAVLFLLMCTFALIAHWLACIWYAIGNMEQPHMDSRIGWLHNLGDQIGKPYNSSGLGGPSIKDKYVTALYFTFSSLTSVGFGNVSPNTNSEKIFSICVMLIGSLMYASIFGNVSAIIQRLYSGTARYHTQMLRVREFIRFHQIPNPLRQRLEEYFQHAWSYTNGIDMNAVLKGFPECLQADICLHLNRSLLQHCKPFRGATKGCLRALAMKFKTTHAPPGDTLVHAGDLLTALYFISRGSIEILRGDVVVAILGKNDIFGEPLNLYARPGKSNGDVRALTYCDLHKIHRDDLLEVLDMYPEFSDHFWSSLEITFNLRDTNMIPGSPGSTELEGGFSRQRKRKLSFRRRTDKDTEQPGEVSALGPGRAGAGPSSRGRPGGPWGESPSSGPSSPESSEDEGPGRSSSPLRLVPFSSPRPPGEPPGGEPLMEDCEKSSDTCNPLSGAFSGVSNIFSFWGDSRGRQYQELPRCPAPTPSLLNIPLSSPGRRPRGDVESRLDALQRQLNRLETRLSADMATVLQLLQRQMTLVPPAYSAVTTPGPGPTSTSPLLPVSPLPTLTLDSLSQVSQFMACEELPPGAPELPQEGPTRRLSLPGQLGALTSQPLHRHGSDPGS

inhibition [10]	inhibition [11]	inhibition [12]	Structure (SMILES)	IC50 [1]	MIC [2]	INH [3]	MIC [4]	MIC [5]	MIC [6]	IC50 [7]	INH [8]	INH [9]	inhibition [13]	inhibition [14]	inhibition (INH) [15]	IC50 [16]
–	–	–	COc1ccc2nccc(CC[C@H]3OC[C@H](NC(=O)c4ccc5c(n4)NC(=O)CO5)CO3)c2c1	40 nM	> 64 µg/mL	>200 µM	0.125 µg/mL (≈ 0.269 µM)	0.125 µg/mL (≈ 0.269 µM)	0.125 µg/mL (≈ 0.269 µM)	190 nM	>200 µM	> 12 µM	–	–	–	–
–	–	–	COc1ccc2nccc(CC[C@H]3OC[C@H](NC(=O)c4ccccn4)CO3)c2c1	–	> 256 µg/mL	–	> 256 µg/mL	> 256 µg/mL	> 256 µg/mL	–	–	–	–	–	–	–
Active	–	–	O=C(O)c1cn(C2CC2)c2cc(N3CCNCC3)c(F)cc2c1=O	–	–	–	–	–	–	–	–	–	–	–	–	–
–	–	–	COc1ccc2nccc(CC[C@H]3OC[C@H](NC(=O)C4(C)CCCCC4)CO3)c2c1	–	> 64 µg/mL	–	> 64 µg/mL	> 64 µg/mL	> 64 µg/mL	–	–	–	–	–	–	–
–	inactive	Active	O=c1ccc2ncc(=O)n3c2n1C[C@H]3CN1CCC(NCc2cc3c(cn2)OCCC3)CC1	–	–	–	–	–	–	–	–	–	–	–	–	–
–	–	–	COc1ccc2nccc(CC[C@H]3OC[C@H](NC(=O)C4COc5ccccc5O4)CO3)c2c1 (some centres undefined)	–	> 64 µg/mL	–	> 64 µg/mL	> 64 µg/mL	> 64 µg/mL	–	–	–	–	–	–	–
–	–	–	COc1ccc2nccc(CC[C@H]3OC[C@H](NC(=O)c4ccc(C(F)(F)F)cc4)CO3)c2c1	1100 nM	> 64 µg/mL	6.8 µM	0.25 µg/mL (≈ 0.543 µM)	≤ 0.5 µg/mL	≤ 0.5 µg/mL	> 200000 nM	8.9 µM	> 30 µM	Active	inactive	Not Active	–
–	–	–	COc1ccc2nccc(CC[C@H]3OC[C@H](NC(=O)c4ccc(Cl)cc4)CO3)c2c1	610 nM	> 32 µg/mL	10 µM	1 µg/mL (≈ 2.34 µM)	1 µg/mL (≈ 2.34 µM)	2 µg/mL (≈ 4.68 µM)	–	11 µM	11 µM	Active	inactive	Not Active	Not Active
–	–	–	COc1ccc2nccc(CC[C@H]3OC[C@H](NC(=O)c4ccc(OC(F)(F)F)cc4)CO3)c2c1	1400 nM	> 32 µg/mL	11 µM	0.5 µg/mL (≈ 1.05 µM)	1 µg/mL (≈ 2.1 µM)	2 µg/mL (≈ 4.2 µM)	–	9 µM	> 10 µM	Active	inactive	Not Active	Not Active
–	–	–	COc1ccc2nccc(CC[C@H]3OC[C@H](NC(=O)c4ccc(Cl)c(Cl)c4)CO3)c2c1	590 nM	> 32 µg/mL	–	0.125 µg/mL (≈ 0.271 µM)	0.125 µg/mL (≈ 0.271 µM)	0.5 µg/mL (≈ 1.08 µM)	> 200000 nM	–	–	Active	inactive	–	–
–	–	–	COc1ccc2nccc(CC[C@H]3OC[C@H](NC(=O)c4ccc(C(C)(C)C)cc4)CO3)c2c1	1300 nM	2 µg/mL (≈ 4.46 µM)	8.4 µM	0.25 µg/mL (≈ 0.557 µM)	1 µg/mL (≈ 2.23 µM)	1 µg/mL (≈ 2.23 µM)	> 200000 nM	8.8 µM	5.2 µM	Active	inactive	Not Active	–
–	–	–	COc1ccc2nccc(CC[C@H]3OC[C@H](NC(=O)c4ccccc4Cl)CO3)c2c1	–	> 256 µg/mL	–	256 µg/mL (≈ 600 µM)	> 256 µg/mL	> 256 µg/mL	–	–	–	–	–	–	–
–	–	–	COc1ccc2nccc(CC[C@H]3OC[C@H](NC(=O)c4ccccc4)CO3)c2c1	–	> 256 µg/mL	–	8 µg/mL (≈ 20.4 µM)	8 µg/mL (≈ 20.4 µM)	4 µg/mL (≈ 10.2 µM)	–	–	–	–	–	–	–
–	–	–	COc1ccc2nccc(CC[C@H]3OC[C@H](NC(=O)CC4CCCCC4)CO3)c2c1	–	> 64 µg/mL	–	> 64 µg/mL	> 64 µg/mL	> 64 µg/mL	–	–	–	–	–	–	–
–	–	–	COc1ccc2nccc(CC[C@H]3OC[C@H](NC(=O)C4Cc5ccccc5CO4)CO3)c2c1 (some centres undefined)	–	> 64 µg/mL	–	> 64 µg/mL	> 64 µg/mL	> 64 µg/mL	–	–	–	–	–	–	–
–	–	–	COc1ccc2nccc(CC[C@H]3OC[C@H](NC(=O)[C@H]4CC[C@@H](O)CC4)CO3)c2c1	–	> 64 µg/mL	–	> 64 µg/mL	> 64 µg/mL	> 64 µg/mL	–	–	–	–	–	–	–
–	–	–	COc1ccc2nccc(CC[C@H]3OC[C@H](NC(=O)C4COc5ccccc5C4)CO3)c2c1 (some centres undefined)	–	> 64 µg/mL	–	> 64 µg/mL	> 64 µg/mL	> 64 µg/mL	–	–	–	–	–	–	–
